MC4R antagonist: human MC4R antagonism in cAMP assay; P32245; MC4R-expressing cells, MTII-stimulated cAMP, LANCE TR-FRET; inhibition, % at 6.5 µM; actives 0.48% (n = 360,000); AID 540295;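 active = inhibition above its plate's cutoff, the mean of tested wells on that plate plus 3 SD, cut at about 29% in these data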;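 note: 0% = Melanotan II alone and 100% = Melanotan II plus saturating MCL0020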
Target sequence (P32245 whole entry, looked up): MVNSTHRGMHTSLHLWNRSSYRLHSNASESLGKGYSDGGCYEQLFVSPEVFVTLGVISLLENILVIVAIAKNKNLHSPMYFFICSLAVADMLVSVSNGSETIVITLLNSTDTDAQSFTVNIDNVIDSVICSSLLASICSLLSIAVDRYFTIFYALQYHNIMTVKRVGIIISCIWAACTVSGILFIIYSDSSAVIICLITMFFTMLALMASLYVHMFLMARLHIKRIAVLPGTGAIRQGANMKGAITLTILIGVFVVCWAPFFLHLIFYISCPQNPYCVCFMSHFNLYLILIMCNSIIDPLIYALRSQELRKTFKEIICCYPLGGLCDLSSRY
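System: U2OS-MC4R stable cell line; Technique: Eu-cAMP/anti-cAMP TR-FRET, emission 671 nm; Repeats: single well per compound; Also added: Melanotan II; Dosing: one concentration, 6.5 µM nominal; Schedule: 30-min compound, 1-h challenge, 1-h detection, room temperature.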
TMEM16A act: activates or potentiates the mouse TMEM16A chloride channel; B-score at 10 µM; HEK293 TMEM16A/YFP-H148Q/I152L, iodide quench fluorescence; stronger effect = lower value; Q8BHY3; actives 0.3% (n = 340,000); AID 623877;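 active = fluorescence-ratio B-score plate-corrected deviation score at least 3 library SD below zero, with starting fluorescence score within 5 deviations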;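 note: channel opened by trigger with iodide after compound preincubation; score built on the fluorescence ratio of max minus min over baseline; more negative score means more quench and so TMEM16A activation or potentiation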
MC4R ag barr: agonists of human melanocortin 4 receptor (MC4R) beta-arrestin; P32245; U2OS MC4R beta-arrestin complementation, luminescence; percent of melanotan II response, DMSO zero; activation, % at 8.9 µM; actives 0.98% (n = 360,000);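 active = activation above a per-plate cutoff, the mean activation of sample wells on that plate plus 3 SD, cut at about 8% in these data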
TMEM16A inh: inhibitors of mouse TMEM16A calcium-activated chloride channel; normalized B-score (activity score, 25-100; higher = stronger inhibition) at 10 µM; Q8BHY3; HEK293 TMEM16A/YFP iodide influx fluorescence, ionomycin; actives 1.2% (n = 310,000);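 active = ratio plate-corrected score three or more library SD toward inhibition, starting fluorescence score within five deviations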;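 note: score derived from kinetic fluorescence span divided by baseline fluorescence per well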
Beta apoptosis: beta cell apoptosis inhibition. INS-1E cytokine-induced death, ATP luminescence, 48 h; percent of positive-control rescue, neutral wells zero. protection from apoptosis, % (concentration not given with the values). actives 0.8% (n = 300,000). AID 435005;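 active = Every replicate reaches about 75%, or at least half do and their mean reaches it too, limit read from the data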;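 note: 0% = cytokine-treated negative control wells and 100% = positive control rescue; higher means more ATP so stronger rescue from cytokine killing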
CSC inhib: cancer stem cell inhibition; cancer stem cell-like cells viability, luminescence; inhibition, % at 7.5 µM; actives 1.1% (n = 300,000); AID 2717; in the data active = inhibition above about 75%; tested in HMLE shEcad cells
The depositor's hits bear a star; i = inactive; / = no result given. Hits are enriched below; roughly 3.8% of the tested compounds scored in any of these assays.

SMILES	MC4R antagonist	TMEM16A act	MC4R ag barr	TMEM16A inh	Beta apoptosis	CSC inhib
COc1ccc(/C=N/N(C)C2=NCCN2)c(OC)c1OC	2	i	0	i	4	-6
COc1ccc(N=C2SC(CC(=O)Nc3ccccc3)C(=O)N2Cc2ccco2)cc1 (stereo unspecified)	-5	i	8.3*	i	/	/
COc1ccc(NC(=O)CCC(=O)c2ccc(Cl)cc2)cn1	5	i	0	/	-3	/
CCCOc1ccc(/C=N/NC(=S)Nc2ccccc2[N+](=O)[O-])c(O)c1	/	/	/	i	108*	89*
OC(c1ccc(Cl)c(Cl)c1)c1ncc(-c2ccccc2Cl)[nH]1 (stereo unspecified)	0	/	3	/	/	/
COc1ccc(NC(=O)c2ccc(-c3ccc(OC)cc3)s2)cc1	-8	i	8.5*	i	2	-1
COC(=O)c1c(C)[nH]c(C)c1-c1cccc([N+](=O)[O-])c1	-1	-7.7*	-5	i	3	5
O=C1/C(=C\c2cc([N+](=O)[O-])ccc2O)SC(=S)N1Cc1ccc(Cl)cc1	4	i	-3	i	4	104*
Cc1nc(Nc2cnc(/C=C/c3cc(C(=O)Nc4cccc(C(F)(F)F)c4)ccc3C)cn2)cc(N2CCNCC2)n1	/	/	/	i	107*	136*
CC(C)c1ccc(CN2CCC(Oc3ccc(C(=O)N4CCCC4)cc3)CC2)cc1	14	i	-2	i	2	2
CCc1ccc([C@@H]2CC=C(C(=O)O)[C@H](c3ccc(Cl)cc3)N2S(=O)(=O)c2ccc(C)cc2)cc1	1	i	0	100*	-12	79*
COc1ccc(Cn2nnc(C(=O)Nc3ccc(F)cc3)c2N)cc1	0	i	1	i	-1	-9
O=C(NC1CCN(Cc2ccccc2)CC1)c1cccc(S(=O)(=O)Nc2ccc(SC(F)F)cc2)c1	5	i	1	/	15	20
COc1ccc(S(=O)(=O)Nc2ccccc2)cc1	0	i	0	i	1	6
CC(=O)N1c2ccc(S(=O)(=O)N3CCC(C(=O)NC(C)c4ccccc4)CC3)cc2CC1C (stereo unspecified)	2	i	-1	i	-2	-10
CCC(=O)NC(c1ccc(C)cc1)c1cc(Cl)c2cccnc2c1O (stereo unspecified)	3	i	-2	/	88*	/
CN(C)CC/C=C1\c2ccc(F)cc2Sc2cc(F)c(Cl)cc21	-4	i	2	i	/	83*
S=C(Nc1ccc(Oc2ccccc2)cc1)NC1CCCC1	6	i	-1	i	/	17
CCc1ccc(N(C(=O)c2snc(C(N)=O)c2N)C(C(=O)NC2CCCC2)c2ccco2)cc1 (stereo unspecified)	2	i	0	i	-9	3
Nc1c(C(O)(C(F)(F)F)C(F)(F)F)cc(C(O)(C(F)(F)F)C(F)(F)F)c2ccccc12	6	i	-1	i	20	124*
NC(=O)c1nsc(C(=O)N(c2cccc(F)c2)C(C(=O)NC2CCCC2)c2ccco2)c1N (stereo unspecified)	-2	i	8.9*	i	1	3
c1ccc2c(c1)[nH]c1c3ccccc3sc21	14	i	8.3*	i	/	7
CC(C)(C)c1ccc(C(=O)c2c[nH]c(C(=O)NCc3cccs3)c2)cc1	10	-8.1*	0	i	-5	/
COc1cc(C(=O)NC(c2ccccc2)c2ccccc2)cc(OC)c1OC	8	i	9.4*	i	0	-2
C=CS(=O)(=O)N(Cc1ccccc1)[C@H](CO)CC(C)C	8	i	0	/	/	/
SMILES	MC4R antagonist	TMEM16A act	MC4R ag barr	TMEM16A inh	Beta apoptosis	CSC inhib
COC(=O)c1sc(NC(=S)NNC(=O)c2c(Br)c(C)nn2C)c(C(=O)OC)c1C	2	i	-1	100*	-1	-6
CSc1ccc(S(=O)(=O)Nc2ccc(N3CCOCC3)c(Cl)c2)cc1	12	i	7	i	104*	3
Cc1cccc(N2C(=O)c3cccc(Oc4ccc(Cl)cc4)c3C2=O)c1	4	-7.3*	-1	i	0	-10
C/C(N=Nc1nc2ccccc2s1)=N\Nc1ccccc1O	0	i	-7	i	70	85*
COc1ccc(-c2oc(NC(=O)CCl)c(C#N)c2-c2ccc(OC)cc2)cc1	2	i	1	100*	1	3
N#CC(C#N)=NNc1ccc(S(=O)(=O)N2CCCCC2)cc1	22	i	-1	100*	-3	-19
O=C(/C=C/Sc1ccccc1)c1ccc(Cl)cc1	4	i	0	i	-5	102*
O=C(CCCN1C(=O)c2ccccc2C1=O)NCc1cccnc1	-5	i	0	i	1	-7
C=C[C@H](CC(C)C)N(Cc1ccccc1)S(=O)(=O)N(Cc1ccc(OC)cc1)[C@H](C=C)CC(C)C	1	i	1	/	115*	5
CCc1ccc([C@@H]2CC=C(C(=O)O)[C@H](c3ccc(C)cc3)N2S(=O)(=O)c2ccc(C)cc2)cc1	7	/	0	/	/	/
CN1CCN(CCNC(=O)c2ccc(CS(=O)c3ccc(Br)cc3)o2)CC1 (stereo unspecified)	3	/	0	/	/	/
CC1=C(C(=O)N(C)C)CC(CC(=O)NC2CC2)C(=O)N1Cc1ccccc1 (stereo unspecified)	7	/	-1	/	/	/
CC(=O)Nc1ccc(SCC(=O)c2cc(C)n(-c3ccccc3)c2C)cc1	4	i	-3	i	-1	84*
CCOc1ccc(-n2c(N)c(-c3nc4ccccc4[nH]3)sc2=S)cc1	2	i	8.8*	i	-12	-3
O=C(/C(=C/O)N=Nc1ccc(Cl)cc1)c1ccncc1	16	i	-1	i	15	77*
CC(C)(C)c1ccc(CC(=O)N2CCC2(C)C(=O)NS(=O)(=O)c2ccccc2)cc1 (stereo unspecified)	-1	/	0	/	/	/
Nc1ncc(Br)cc1S(=O)(=O)Nc1cc(C(F)(F)F)cc(C(F)(F)F)c1	7	-5*	-3	100*	15	-6
O=C(NNC(=O)c1ccccc1OCc1ccccc1)c1ccccc1O	15	i	3	i	86*	-10
CCCNC(=O)C1(C)CCCN(Cc2ccccc2C#N)C1 (stereo unspecified)	-4	/	0	/	/	/
